From PubChem BioAssay
Shown are actives, neighbours in structure and some others; about 1.8% of the full set was active somewhere.
HTRA1 inhibitor: HTRA1 serine protease inhibitors, primary screen, biochemical, fluorescence polarization, HTS; Q92743; recombinant HTRA1, FP-rhodamine activity-based probe; inhibition, % at 5.96 µM; 340,000 tested, 0.5% active; in the data active = inhibition above about 36%
Target sequence (Q92743 whole entry, looked up): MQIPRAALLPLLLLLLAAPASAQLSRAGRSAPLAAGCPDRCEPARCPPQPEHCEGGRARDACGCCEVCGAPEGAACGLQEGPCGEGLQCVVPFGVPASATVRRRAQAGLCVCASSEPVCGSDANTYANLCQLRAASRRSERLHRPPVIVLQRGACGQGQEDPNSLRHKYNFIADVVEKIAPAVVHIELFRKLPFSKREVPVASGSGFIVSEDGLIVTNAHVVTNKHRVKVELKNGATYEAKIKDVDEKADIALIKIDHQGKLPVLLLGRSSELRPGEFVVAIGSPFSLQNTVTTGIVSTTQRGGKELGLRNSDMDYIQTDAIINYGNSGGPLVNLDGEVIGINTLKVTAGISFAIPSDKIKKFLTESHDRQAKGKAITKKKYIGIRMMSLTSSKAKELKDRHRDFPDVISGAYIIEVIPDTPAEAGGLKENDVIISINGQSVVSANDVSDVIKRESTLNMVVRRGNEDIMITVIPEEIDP
SIAE primary: human SIAE inhibitors, primary screen, biochemical, fluorescence polarization, FP-Rh probe, 1536-well HTS; SIAE FP-Rh probe binding; inhibition, % at 9.66 µM; Sialate O-acetylesterase (Homo sapiens), Q9HAT2; 370,000 tested, 0.69% active; AID 1053197, 2014;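 active = inhibition above a cutoff: mean of compounds within the control limits plus 3 SD of those, cut at about 17% in these data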
TCR-CD3 inh: inhibitors of human TCR-CD3 interaction, primary screen, biochemical, fluorescence, TAMRA-labeled TCR probe; inhibition, % at 9.4 µM; 360,000 tested, 0.37% active; T-cell receptor (TCR); in the data active = inhibition above about 19%;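 note: recombinant mutant TCR 2C K166C tagged with TAMRA read by polarization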
ABHD4 inh: ABHD4 inhibitors, primary screen, biochemical, fluorescence polarization, mouse | (Lyso)-N-acylphosphatidylethanolamine lipase (Mus musculus), Q8VD66 | purified mABHD4, FP-Rh probe fluorescence polarization | inhibition, % at 8.92 µM | 370,000 tested, 0.54% active;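 active = inhibition exceeding the mean over every tested compound plus 3 SD, cut at about 30% in these data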
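Doses – 8.92 µM, single dose · Material – wild-type mouse ABHD4 protein · Replication – single well per compound (singlicate) · Measure – percent inhibition of probe binding, normalized to plate controls · Schedule – 45 min compound pre-incubation plus 60 min probe step, 25 °C · Detection – fluorescence polarization with parallel and perpendicular emission, 525/598 nm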
ARNT TACC3 PPI: disruptors of ARNT/TACC3 protein interaction, primary screen, biochemical, AlphaScreen, single concentration. Transforming acidic coiled-coil-containing protein 3 (Homo sapiens), Q9Y6A5. AlphaScreen His-ARNT PAS-B/GST-TACC3 binding, luminescence; TACC3 fragment carries E629A point mutation. inhibition, % at 9.99 µM. 390,000 tested, 0.66% active. AID 623870, 2012;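 active = mean inhibition of replicates at least 50% and at least half of replicates each reaching 50%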
Hits are given with their value; - = inactive; . = no result given.

SMILES | HTRA1 inhibitor | SIAE primary | TCR-CD3 inh | ABHD4 inh | ARNT TACC3 PPI
O=C(O)c1ccccc1-c1ccccc1C(=O)Nc1ccc2c(c1)[nH]c(=O)c1ccccc12 | - | - | - | - | 47
CC(C)NC(=O)N(C)C[C@H]1Oc2cc(-c3ccccc3F)ccc2S(=O)(=O)N([C@@H](C)CO)C[C@H]1C | . | . | . | . | -
O=C(NCCCn1ccnc1)/C(=C/c1ccc(F)cc1)NC(=O)c1ccccc1 | - | - | - | - | 62
Cc1sc2nc(N3CCOCC3)[nH]c(=O)c2c1-c1ccccc1 | - | - | - | - | -
Cc1c(C)c2c(OCC(=O)N3CCC(C(=O)O)CC3)cc3c(c2oc1=O)CCC(C)(C)O3 | - | . | . | . | 45.1
CC1=Nn2c(nnc2-c2ccccc2F)SC1 | - | - | - | - | -
O=C1C(N2CCOCC2)=C(n2nnc3ccccc32)C(=O)c2ccccc21 | - | - | - | - | 45
COc1cccc(C(=O)OCCN2CCOCC2)c1 | - | - | - | - | -
CCc1nc(C)ccc1OCC(=O)NCCCN(C)C | - | 20 | - | - | -
CN(C)C(=O)c1cccc(-c2ccc3c(c2)[C@@H]2[C@@H](CCN2C(=O)c2ccccc2)[C@H](CO)N3C)c1 | . | . | . | . | -
Cc1nc(C(F)(F)F)c(C(=O)N/N=C(\N)c2ccccn2)s1 | - | - | - | - | 62.3
CN(CCO)c1ccc(C=NNc2ccc([N+](=O)[O-])cc2S(=O)(=O)Nc2ccccc2C(=O)O)cc1 | . | - | - | 46.1 | .
CCCNC(=O)[C@@H]1[C@@H](CO)[C@@H]2Cn3c(ccc(-c4ccc(F)cc4)c3=O)[C@@H]2N1CC1CC1 | . | . | . | . | -
O=C(CNC(=O)c1cccnc1)N/N=C/c1ccc(O)cc1O | - | - | - | - | 80
C[C@@H]1CN([C@@H](C)CO)C(=O)c2cc(-c3cccc(C(=O)N(C)C)c3)cnc2O[C@H]1CN(C)S(=O)(=O)c1cccc(F)c1 | . | . | . | . | -
O=C(O)Cc1cccc(=O)c(O)c1C(=O)O | - | . | . | . | 93
Nc1nc(NC(=O)/C=C\C(=O)O)nn1-c1ccccc1 | - | - | - | - | 74
O=C(C[C@H]1CC[C@H]2[C@@H](COC[C@@H](O)CN2S(=O)(=O)c2ccccc2Cl)O1)N1CCC(Cc2ccccc2)CC1 | . | . | . | . | -
Cc1cccc(/C=C(\C(=O)O)c2ccc(S(=O)(=O)N3CCCC3)s2)c1 | - | - | - | - | 45
Oc1ccc2ccccc2c1/C=N/Nc1ccccc1 | - | - | - | - | -
C[C@@H]1CN([C@@H](C)CO)S(=O)(=O)c2ccc(Br)cc2O[C@@H]1CN(C)Cc1ccc(C(=O)O)cc1 | . | . | . | . | -
CCOc1cccc(C(=O)Nc2ccc(N(CC)CC)cc2)c1 | - | - | - | - | -
CCOc1cccc(-c2c(C(=O)N/N=C(\C)c3ccccn3)nnn2-c2nonc2N)c1 | - | - | - | - | 91.8
COc1ccc(C(=O)Oc2c(CN3CCOCC3)cc(Cl)c3cccnc23)cc1 | 40 | - | - | - | 65
COc1ccc(NC(=O)CSc2nn3c(=O)c(C)nnc3s2)cc1 | - | - | - | - | 61
SMILES | HTRA1 inhibitor | SIAE primary | TCR-CD3 inh | ABHD4 inh | ARNT TACC3 PPI
CCOc1cc([N+](=O)[O-])cc(/C=N/NC(=O)c2c(-c3ccccc3)noc2C)c1O | - | . | . | . | 57
COc1ccc(NC(=O)CSc2nnc(C)c(=O)n2N)cc1 | - | - | - | - | -
COC(=O)c1ccc(NC(=O)CSc2nn3c(=O)c(C)nnc3s2)cc1 | - | - | - | - | 60
COc1ccc(CCNC(=O)CSc2nn3c(=O)c(C)nnc3s2)cc1OC | - | - | - | - | -
CN1c2ccc(C#Cc3cccnc3)cc2[C@@H]2[C@@H](CCN2C(=O)C2CCCCC2)[C@H]1CO | . | . | . | . | -
COc1cccc(Nc2nc(C(C)N)cs2)n1 (stereo unspecified) | . | - | - | - | .
Cc1ccccc1NC(=O)CSc1nn2c(=O)c(C)nnc2s1 | - | - | - | - | 51
